High-throughput results as filed in PubChem.
CHOP UPR activ: apoptotic UPR (CHOP) activation; CHO-CHOP luciferase reporter, luminescence; percent of tunicamycin response over DMSO baseline; activation, % at 10 µM; 330,000 compounds, 0.34% hits;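 active = at 10 µM dose, activation of 40% or more, normalized to positive control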;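 note: 100% = tunicamycin at 10 µg/mL and 0% = DMSO alone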
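measured by = luciferase luminescence | assay system = CHO-CHOP cells, stable luciferase reporter of PERK-eIF2a-CHOP signalling | amount = 500 reporter cells seeded per well | timing = 6 h compound exposure at 37 °C after overnight seeding | controls = positive tunicamycin 10 µg/mL, negative DMSO alone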
V-ATPase pH: yeast V-ATPase proton transport regulation by pHLuorin. AID 504577. S. cerevisiae, pHLuorin cytosolic pH fluorescence. response, % at 10 µM. 350,000 compounds, 0.37% hits; in the data active = response mostly above about 7.3%, no sharp cut-off; inactive = mostly below about 5.4%; note: actives read high
CHOP inh: blocks CHOP induction under ER stress; 220,000 compounds, 3.8% hits; inhibition, % at 10 µM; CHO-K1 CHOP-promoter luciferase, tunicamycin-induced, 15-18 h; AID 2732;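 active = compounds that reduced the stress-induced luciferase reporter signal by more than about 70% of percent inhibition, limit read from the data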;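 note: 0% = tunicamycin plus vehicle and 100% = wells without tunicamycin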
TbMetRS inhib: Trypanosoma brucei MetRS inhibition; purified T. brucei MetRS, ATP depletion, Kinase-Glo luminescence; inhibition, % at 11.9 µM; 360,000 compounds, 0.4% hits; AID 624268;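 active = inhibition above a per-plate cutoff of the control wells' mean inhibition plus 3 SD, cut at about 5.5% in these data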;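 note: 0% = DMSO wells median and 100% = median of wells with control inhibitor compound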
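System: purified T. brucei MetRS enzyme / Detection: Kinase-Glo luciferase luminescence reporting remaining unconsumed ATP / Medium: HEPES buffer with MgCl2, KCl, DTT, spermine, BSA, pyrophosphatase / Replication: singlicate, one well per compound / Evaluation: percent inhibition relative to median high and low control wells / Schedule: 2 h aminoacylation at 25 °C after 15 min preincubation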
XBP1 UPR activ: activators of adaptive arm of unfolded protein response (XBP1) | CHO-XBP1 luciferase reporter, IRE1-XBP1 UPR activation, luminescence; percent of tunicamycin response, DMSO as zero | activation, % at 20 µM | AID 463104 | 330,000 compounds, 0.33% hits;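 active = versus positive control, 20 µM dose yields 30% or more activation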;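 note: 100% = tunicamycin at 10 µg/mL and 0% = DMSO only wells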
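Material – CHO cell line with stable XBP1 luciferase reporter · Buffer or medium – F12 plus 10% FBS · Compound – single point, 20 µM final compound, 1% DMSO · Schedule – 16-18 h cell attachment at 37 °C, then 6 h compound exposure · Signal – Steady-Glo luminescence read · Benchmarks – high control tunicamycin 10 µg/mL final, low control DMSO vehicle only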
Active calls of the source: *. The sample as a whole holds a higher share of hits than the screen did.

Screening CC(=O)Nc1ccc(Nc2nc(C)c([N+](=O)[O-])c(Nc3ccc(NC(C)=O)cc3)n2)cc1 returned CHOP UPR activ -1, V-ATPase pH 1, CHOP inh -15, TbMetRS inhib 0 and XBP1 UPR activ 2.
O=C(NC1CCN(Cc2ccccc2)C1)c1cccc(S(=O)(=O)N2CCOCC2)c1 (stereo not drawn) was read as CHOP UPR activ 0, V-ATPase pH 4, TbMetRS inhib 0 and XBP1 UPR activ -2.
`Cc1cc(Nc2cccc(F)c2)nc(-c2ccccc2O)n1` gave CHOP UPR activ 6, V-ATPase pH -2, CHOP inh 51, TbMetRS inhib 0 and XBP1 UPR activ 5.
`OC(c1cccnc1)c1nc(-c2cccc(F)c2)cs1` (stereo not drawn) gave TbMetRS inhib 0.
Screening CN1C(=O)CSc2ccc(NC(=O)NCc3ccccc3)cc21 returned CHOP UPR activ -2, V-ATPase pH 2, CHOP inh 12, TbMetRS inhib 0 and XBP1 UPR activ -1.
For CNc1cncc(-c2ccc(F)cc2F)n1 the results were TbMetRS inhib 0.
`Cc1ccc(Nc2nc(N)nc(CN3CCN(Cc4ccc5c(c4)OCO5)CC3)n2)cc1Cl` gave CHOP UPR activ 0, V-ATPase pH -1, CHOP inh 51, TbMetRS inhib 0 and XBP1 UPR activ 1.
`CC1=CC2=NC(=O)/C(=C\c3ccc(-c4cccc(Cl)c4)o3)C(=N)N2O1` gave CHOP UPR activ 1, V-ATPase pH 7, CHOP inh 107*, TbMetRS inhib 0 and XBP1 UPR activ 0.
O=C(NCc1cccnc1)/C(=C/c1ccc(-c2cccc(C(F)(F)F)c2)o1)NC(=O)c1ccccc1 was read as CHOP UPR activ 5, V-ATPase pH 1, CHOP inh 38, TbMetRS inhib 0 and XBP1 UPR activ 3.
For Cc1cc(C)n(Cc2ccc(Cl)c(Cl)c2)c(=O)c1S(=O)(=O)c1ccccc1 the results were V-ATPase pH 1, CHOP inh 74* and TbMetRS inhib -1.
`CC(C)(C)c1ccc(/C=C/C(=O)NC2=NCCS2)cc1` gave CHOP UPR activ 4, V-ATPase pH 2, CHOP inh 82*, TbMetRS inhib -1 and XBP1 UPR activ -8.
`OCC(O)C(O)CC1SCCS1` (stereo not drawn) gave V-ATPase pH 13* and TbMetRS inhib 0.
For CCN(CC)S(=O)(=O)c1ccc(C(=O)Nc2cccc(C)c2)cc1 the results were CHOP UPR activ 0, V-ATPase pH -2, CHOP inh 77*, TbMetRS inhib 0 and XBP1 UPR activ -2.
`C/C=C/c1cccc(-c2nc(C(=O)N3CCCCC3)cc3c2[C@@H](CCO)N(C(=O)NC(C)C)C3)c1` gave TbMetRS inhib -1.
Screening Cc1ccccc1S(=O)(=O)N1C[C@H]2[C@H]3C(=O)N(c4ccccc4)C(=O)[C@H]3CC(=O)[C@H]2[C@@H]1c1ccc(Cl)cc1 returned TbMetRS inhib -1.
Screening O=C(NNC(=O)c1c(O)c2ccccc2[nH]c1=O)c1ccccc1 returned CHOP UPR activ 2, V-ATPase pH -3, TbMetRS inhib -1 and XBP1 UPR activ 2.
Screening COc1ccc(N=C2NC(=O)/C(=C/C=C/c3ccccc3)S2)cc1 returned CHOP UPR activ -1, V-ATPase pH 0, CHOP inh 77*, TbMetRS inhib 0 and XBP1 UPR activ 0.
For C=C1CC(COc2ccc3c(C)c(Cl)c(=O)oc3c2)(c2ccccc2)OC1=O (stereo not drawn) the results were V-ATPase pH -2 and TbMetRS inhib 0.
Screening Cc1cc(C)c(CSc2ncc(-c3ccc([N+](=O)[O-])cc3)[nH]2)c(C)c1 returned CHOP UPR activ 0, V-ATPase pH -5, CHOP inh 75*, TbMetRS inhib 0 and XBP1 UPR activ -4.
NC(=O)c1ccc(NC(=O)COC(=O)c2cc3ccccc3cc2O)cc1 was read as CHOP UPR activ 0, V-ATPase pH -1, TbMetRS inhib 0 and XBP1 UPR activ -1.
CCOC(=O)C1C(c2ccccc2Cl)NC(=O)N(C)C1(O)C(F)(F)F (stereo not drawn) was read as CHOP UPR activ -2, V-ATPase pH 13, CHOP inh 70*, TbMetRS inhib -1 and XBP1 UPR activ 0.
